Results published in publication PMC9535927 (The Biochemical journal, 2020).
Read-outs that look alike come from different tables or passages of the source.

What was measured:
ASCT2 [1] = type: cell-based, rat/human
ASCT2 [2] = molecular target: T1, ASCT2 (Homo sapiens, UniProt Q15758); experiment: Radiotracer flux: 14C BMAA uptake in ASCT2-transfected MDCK-II cell monolayers; type: cell-based
T1 sequence (Q15758 1-541): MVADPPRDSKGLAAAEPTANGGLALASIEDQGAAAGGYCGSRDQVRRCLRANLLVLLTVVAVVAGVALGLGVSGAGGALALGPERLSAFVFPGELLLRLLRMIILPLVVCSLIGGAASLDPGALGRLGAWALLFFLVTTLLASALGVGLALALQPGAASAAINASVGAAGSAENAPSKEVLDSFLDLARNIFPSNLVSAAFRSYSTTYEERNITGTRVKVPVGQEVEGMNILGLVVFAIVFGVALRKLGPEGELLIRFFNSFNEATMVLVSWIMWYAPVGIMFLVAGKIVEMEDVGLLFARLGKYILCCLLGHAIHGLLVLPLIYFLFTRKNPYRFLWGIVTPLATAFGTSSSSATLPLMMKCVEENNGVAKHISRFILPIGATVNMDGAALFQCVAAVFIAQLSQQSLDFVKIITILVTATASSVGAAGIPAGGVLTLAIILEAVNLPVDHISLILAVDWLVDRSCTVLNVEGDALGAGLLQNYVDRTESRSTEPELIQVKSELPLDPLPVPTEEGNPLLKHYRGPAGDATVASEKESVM
Procedure, shortened: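 ASCT2-transfected MDCK-II cells grown as monolayers on transwell membranes, assayed 48 h after transfection. After washing, 2 mM 14C BMAA was applied apically for 5 min. Apical and basolateral solutions were then aspirated and both sides washed. Cells were extracted in acetonitrile:water (50:50) and the extract counted by liquid scintillation. Uptake is given as pmol/min/cm2 and compared with non-ASCT2-expressing control cells.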

ASCT2 [3] = details: read-out: Ki (competes with alanine for the substrate binding site); cited from earlier work
rASCT2 = molecular target: T2, rASCT2 (Rattus norvegicus, UniProt D3ZJ25); experiment: Glutamine uptake fluorescence assay; type: cell-based
T2 sequence (D3ZJ25 1-555): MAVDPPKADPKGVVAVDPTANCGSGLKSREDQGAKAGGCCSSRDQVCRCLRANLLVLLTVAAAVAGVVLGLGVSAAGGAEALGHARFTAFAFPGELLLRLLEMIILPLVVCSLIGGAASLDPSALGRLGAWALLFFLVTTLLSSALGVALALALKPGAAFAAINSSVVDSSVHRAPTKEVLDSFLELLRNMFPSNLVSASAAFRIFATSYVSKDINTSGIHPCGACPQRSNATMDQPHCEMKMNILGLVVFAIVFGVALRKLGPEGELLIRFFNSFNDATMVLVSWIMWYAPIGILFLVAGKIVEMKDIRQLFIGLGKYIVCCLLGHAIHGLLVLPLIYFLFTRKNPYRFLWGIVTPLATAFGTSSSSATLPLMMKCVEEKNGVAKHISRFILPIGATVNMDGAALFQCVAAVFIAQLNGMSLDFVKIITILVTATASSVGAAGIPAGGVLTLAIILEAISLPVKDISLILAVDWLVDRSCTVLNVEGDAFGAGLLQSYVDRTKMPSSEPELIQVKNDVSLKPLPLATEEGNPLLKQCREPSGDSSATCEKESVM

[4] = Proton ionisation constants; type: physicochemical; details: pH 7.4
[5] = cited from earlier work
[6] = 4 mM (D-2,3-DAP: up to 4 mM), pH 7.40
[7] = 2 mM, pH 7.40, intracellular SCN-

Structure (SMILES): CNC[C@H](N)C(=O)O [BMAA, β-N-Methylamino-L-Alanine]
- inward current relative to the maximum anion current induced by L-alanine (ASCT2 [1]; pH 7.40, V = 0 mV): less than 20%
- uptake of 14C BMAA (ASCT2 [2]; 2 mM, control cells (non-ASCT2 expressing)): 163 ± 36 pmol/min/cm^2
- transport rate by ASCT2, fold lower than L-glutamine (ASCT2 [2]; if transported at all, inferred from sensitivity of uptake assay): at least 10 fold

Structure (SMILES): O=C(O)[C@@H]1C[C@@H](Cc2ccc(-c3ccccc3)cc2)CN1 [BPP, (R)-γ-(4-biphenylmethyl)-L-proline]
- Ki (ASCT2 [3]): 3 µM

Structure (SMILES): NC[C@@H](N)C(=O)O [D-2,3-DAP]
- current elicited on application to ASCT2-expressing cells (ASCT2 [1]; [6]): did not produce any current

Structure (SMILES): NCC[C@H](N)C(=O)O [L-DAB, L-2,4-diaminobutyric acid]
- current elicited on application to ASCT2-expressing cells (ASCT2 [1]; [7]): produced an inward current, however, with smaller magnitude than that generated by L-DAP

Structure (SMILES): NC[C@H](N)C(=O)O [L-DAP, L-2,3-diaminopropionic acid]
- decrease in fluorescence emission in the Venus range (glutamine uptake) (rASCT2; 500 μM glutamine plus 2 mM test compound): 1.00 ± 1.14%
- protonation of the α-amino group [4]: 20%
- direction of evoked current at low pH (ASCT2 [1]; 2 mM, extracellular pH below 6.50, V = 0 mV): outwardly directed
- current elicited on application to ASCT2-expressing cells (ASCT2 [1]; [7]): elicited an inwardly-directed current
- apparent valence from slope of log(Km) vs. voltage (ASCT2 [1]; extracellular 140 mM NaCl, intracellular 130 mM NaSCN, pH 7.4): 0.21 ± 0.04
- pKa of the α-amino group [5]: 6.7

Structure (SMILES): NCCCC[C@H](N)C(=O)O [L-lysine]
- current elicited on application to ASCT2-expressing cells (ASCT2 [1]; [6]): not significantly different from zero

Structure (SMILES): NCCC[C@H](N)C(=O)O [L-ornithine]
- current elicited on application to ASCT2-expressing cells (ASCT2 [1]; [6]): not significantly different from zero

Structure (SMILES): N[C@@H](COCc1ccccc1)C(=O)O [benzylserine]
- decrease in fluorescence emission in the Venus range (glutamine uptake) (rASCT2; 500 μM glutamine plus 5 mM test compound): 2.70 ± 1.25%

Structure (SMILES): NC(=O)CC[C@H](N)C(=O)O [glutamine]
- decrease in fluorescence emission in the Venus range (glutamine uptake) (rASCT2; 500 μM glutamine applied externally alone): 11.2 ± 0.89%

Structure (SMILES): NC(=O)CCCC(N)C(=O)O (centres unmarked) [homoglutamine]
- current elicited on application to ASCT2-expressing cells (ASCT2 [1]; pH 7.4): outward current
